Source: ChEMBL document CHEMBL3861960, “Leoligin, the Major Lignan from Edelweiss (Leontopodium nivale subsp. alpinum), Promotes Cholesterol Efflux from THP-1 Macrophages” (J Nat Prod, 2016)
The source made the active and inactive calls. The calls are words filed in the database; no cut-off is given here.

Key:
THP-1 [1] = assay: Effect on SHMT1 protein expression in human THP1 cells at 10 uM after 24 hrs by proteome analysis relative to control; type: functional
Outline: (§1)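 PMA-differentiated THP-1 macrophages given 10 μM compound or DMSO for 24 h, then lysed in TRIzol. Proteins reduced with DTT, alkylated with iodoacetamide, digested with trypsin (1:50 w/w) for 16 h at 30 °C. Biological replicates pooled, analysed by LC-MS/MS on an Orbitrap Velos Pro with a 4 h gradient, FDR ≤0.05. Only unique peptides used; log2 peptide ratios averaged per protein and tested by one-sample t test versus vehicle.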

THP-1 [2] = assay: Suppression of ABCA1 mRNA degradation in human THP1 cells at 10 uM in presence of de novo gene transcription inhibitor actinomycin D at 2 hrs by qPCR method; type: functional, cell-based
Outline: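 Differentiated THP-1 macrophages treated with 10 μM compound or DMSO for 24 h, then given 5 μg/mL actinomycin D and lysed at set time points. Total RNA extracted and reverse-transcribed; ABCA1 mRNA measured by SYBR Green qPCR normalised to 18S. Four independent experiments.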

THP-1 [3] = assay: Effect on MAN2A1 protein expression in human THP1 cells at 10 uM after 24 hrs by proteome analysis relative to control; type: functional; outline: as §1
[4] = Upregulation of ABCG1 mRNA expression in human THP1 cells at 10 uM after 24 hrs by qPCR method relative to control; type: functional, cell-based; details: THP-1
Outline: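 THP-1 macrophages treated for 24 h with 10 μM compound, 10 μM pioglitazone or DMSO. Total RNA extracted and converted to cDNA; ABCA1 or ABCG1 measured by SYBR Green qPCR and expressed relative to 18S. Mean ± SD of four independent experiments; one-way ANOVA with Bonferroni test against DMSO.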

THP-1 [5] = assay: Effect on DNAH9 protein expression in human THP1 cells at 10 uM after 24 hrs by proteome analysis relative to control; type: functional; outline: as §1
THP-1 [6] = assay: Effect on HIST2H2AC protein expression in human THP1 cells at 10 uM after 24 hrs by proteome analysis relative to control; type: functional; outline: as §1
THP-1 [7] = assay: Effect on SPCS1 protein expression in human THP1 cells at 10 uM after 24 hrs by proteome analysis relative to control; type: functional; outline: as §1
THP-1 [8] = assay: Effect on P4HTM protein expression in human THP1 cells at 10 uM after 24 hrs by proteome analysis relative to control; type: functional; outline: as §1
THP-1 [9] = assay: Effect on CUL7 protein expression in human THP1 cells at 10 uM after 24 hrs by proteome analysis relative to control; type: functional; outline: as §1
THP-1 [10] = assay: Effect on TOMM20 protein expression in human THP1 cells at 10 uM after 24 hrs by proteome analysis relative to control; type: functional; outline: as §1
THP-1 [11] = assay: Effect on RAB4A protein expression in human THP1 cells at 10 uM after 24 hrs by proteome analysis relative to control; type: functional; outline: as §1
THP-1 [12] = assay: Effect on NCSTN protein expression in human THP1 cells at 10 uM after 24 hrs by proteome analysis relative to control; type: functional; outline: as §1
THP-1 [13] = assay: Effect on BHLHA15 protein expression in human THP1 cells at 10 uM after 24 hrs by proteome analysis relative to control; type: functional; outline: as §1
THP-1 [14] = assay: Effect on CYP1B1 protein expression in human THP1 cells at 10 uM after 24 hrs by proteome analysis relative to control; type: functional; outline: as §1
THP-1 [15] = assay: Effect on EVI2B protein expression in human THP1 cells at 10 uM after 24 hrs by proteome analysis relative to control; type: functional; outline: as §1
THP-1 [16] = assay: Effect on MYL12A protein expression in human THP1 cells at 10 uM after 24 hrs by proteome analysis relative to control; type: functional; outline: as §1
THP-1 [17] = assay: Induction of 1% human plasma-mediated cholesterol efflux from [3H]-cholesterol labeled human THP1 cells at 10 uM preincubated for 24 hrs followed by 1% human plasma addition measured after 6 hrs by scintillation counting method; type: functional
Outline: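 Differentiated THP-1 macrophages loaded with [3H]-cholesterol for 24 h in the presence of compound, or pioglitazone 10 μM as positive control. Medium then replaced with serum-free RPMI containing compound, with or without acceptor (10 μg/mL apo A1 or 1% human plasma from fasted volunteers), for 6 h. Efflux % = extracellular/total cpm with acceptor minus without acceptor, ×100, by scintillation counting. Three independent experiments.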

THP-1 [18] = assay: Effect on ATP13A3 protein expression in human THP1 cells at 10 uM after 24 hrs by proteome analysis relative to control; type: functional; outline: as §1
THP-1 [19] = assay: Effect on MYL12B protein expression in human THP1 cells at 10 uM after 24 hrs by proteome analysis relative to control; type: functional; outline: as §1
THP-1 [20] = assay: Effect on CPA3 protein expression in human THP1 cells at 10 uM after 24 hrs by proteome analysis relative to control; type: functional; outline: as §1
THP-1 [21] = assay: Effect on PAIP2 protein expression in human THP1 cells at 10 uM after 24 hrs by proteome analysis relative to control; type: functional; outline: as §1
[22] = Upregulation of ABCG1 protein expression in human THP1 cells at 10 uM after 24 hrs by Western blot method; type: functional, cell-based; details: THP-1
Outline: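 PMA-differentiated THP-1 macrophages (200 nM PMA, 72 h) exposed to 10 μM agent or DMSO vehicle for 24 h. Lysis in NP40 buffer with protease inhibitors, then Bradford protein assay. 20 μg protein run on SDS-PAGE, blotted to PVDF and probed with anti-ABCG1, β-actin as reference. ECL band densitometry from four independent experiments.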

THP-1 [23] = assay: Effect on OR1M1 protein expression in human THP1 cells at 10 uM after 24 hrs by proteome analysis relative to control; type: functional; outline: as §1
THP-1 [24] = assay: Effect on DBI protein expression in human THP1 cells at 10 uM after 24 hrs by proteome analysis relative to control; type: functional; outline: as §1
THP-1 [25] = assay: Effect on MCM8 protein expression in human THP1 cells at 10 uM after 24 hrs by proteome analysis relative to control; type: functional; outline: as §1
THP-1 [26] = assay: Effect on MCM9 protein expression in human THP1 cells at 10 uM after 24 hrs by proteome analysis relative to control; type: functional; outline: as §1

**Q.** Which “fold change (FC)” value (THP-1 [1]) does the source give for `C/C=C(/C)C(=O)OC[C@H]1[C@@H](Cc2ccc(OC)c(OC)c2)CO[C@@H]1c1ccc(OC)c(OC)c1` here?
**A.** 1.8

**Q.** What about the Activity (THP-1 [2]) of the same compound?
**A.** Active

**Q.** What about the “fold change (FC)” value (THP-1 [3]) of the same compound?
**A.** 2

**Q.** And the fold change (FC) [4]?
**A.** 3.8

**Q.** And the “fold change (FC)” value (THP-1 [5])?
**A.** 0.4

**Q.** And the “fold change (FC)” value (THP-1 [6])?
**A.** 0.6

**Q.** What about the “fold change (FC)” value (THP-1 [7]) of the same compound?
**A.** 1.6

**Q.** What about the “fold change (FC)” value (THP-1 [8]) of the same compound?
**A.** 0.6

**Q.** What about the “fold change (FC)” value (THP-1 [9]) of the same compound?
**A.** 0.6

**Q.** What about the “fold change (FC)” value (THP-1 [10]) of the same compound?
**A.** 1.6

**Q.** What about the “fold change (FC)” value (THP-1 [11]) of the same compound?
**A.** 1.9

**Q.** What about the “fold change (FC)” value (THP-1 [12]) of the same compound?
**A.** 1.7

**Q.** And the “fold change (FC)” value (THP-1 [13])?
**A.** 0.7

**Q.** What about the “fold change (FC)” value (THP-1 [14]) of the same compound?
**A.** 1.6

**Q.** What about the “fold change (FC)” value (THP-1 [15]) of the same compound?
**A.** 2.3

**Q.** And the “fold change (FC)” value (THP-1 [16])?
**A.** 2.2

**Q.** And the Activity (THP-1 [17])?
**A.** Active

**Q.** And the “fold change (FC)” value (THP-1 [18])?
**A.** 1.7

**Q.** And the “fold change (FC)” value (THP-1 [19])?
**A.** 2

**Q.** What about the “fold change (FC)” value (THP-1 [20]) of the same compound?
**A.** 1.7

**Q.** What about the “fold change (FC)” value (THP-1 [21]) of the same compound?
**A.** 1.7

**Q.** And the Activity [22]?
**A.** Active

**Q.** And the “fold change (FC)” value (THP-1 [23])?
**A.** 2

**Q.** What about the “fold change (FC)” value (THP-1 [24]) of the same compound?
**A.** 1.6

**Q.** What about the “fold change (FC)” value (THP-1 [25]) of the same compound?
**A.** 0.5

**Q.** What about the “fold change (FC)” value (THP-1 [26]) of the same compound?
**A.** 1.9
